ChEMBL document CHEMBL1129397, “Synthesis and biological activity of aromatic amino acid phosphoramidates of 5-fluoro-2'-deoxyuridine and 1-beta-arabinofuranosylcytosine: evidence of phosphoramidase activity” (J Med Chem, 1996)

What was measured:
[1] = target: T1, Thymidylate synthase (Mus musculus, UniProt P07607); assay: Inhibition of cellular thymidylate synthase activity of murine leukemia cell line (L1210) in permeabilised cells.; assay type: cell-based
[2] = target: T1, Thymidylate synthase; assay: Inhibition of cellular thymidylate synthase activity of mouse fibroblast (L929 TK-) in intact cells.; assay type: cell-based
[3] = test system: CEM-TK(-); assay: In vitro cytotoxicity of compounds were determined on Inhibition of human leukemia cell line (CEM-TK)
[4] = target: T1, Thymidylate synthase; assay: Inhibition of cellular thymidylate synthase activity of mouse fibroblast (L929 TK-) in permeabilised cells.; assay type: cell-based
In short: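 L929 TK⁻ cells were permeabilized with high-molecular-weight dextran sulfate. Intracellular thymidylate synthase activity was then measured in situ by tritium release, and IC50 values were determined.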

[5] = test system: L929; assay: In vitro cytotoxicity of compounds were determined on mouse fibroblast (L929 TK-).; assay type: functional, cell-based
In short: (§1)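 Cells were cultured with or without compound for 48 h at 37 °C in a 5% CO2–95% air atmosphere. Portions were then counted for proliferation and viability by trypan blue dye exclusion. IC50 was taken from the remaining viable cell number.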

[6] = target: T1, Thymidylate synthase; assay: Inhibition of cellular thymidylate synthase activity of murine leukemia cell line (L1210) in intact cells.; assay type: cell-based
[7] = test system: CCRF-CEM; assay: In vitro cytotoxicity of compounds were determined on Inhibition of human leukemia cell line(CCRF-CEM).; assay type: functional, cell-based
In short: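 CCRF-CEM cells, or a CEM-TK⁻ variant with less than 1% of wild-type thymidine kinase activity, were grown in RPMI 1640 with 20% heat-inactivated FBS, penicillin, streptomycin and 0.5% human IL-2. Cells were cultured with or without compound for 48 h at 37 °C in 5% CO2. Proliferation and viability were then counted by trypan blue dye exclusion.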

[8] = test system: L1210; assay: In vitro cytotoxicity of compounds were determined on murine leukemia cell line (L1210).; assay type: functional, cell-based; conditions: Mus musculus; in short: as §1
[9] = target: T1, Thymidylate synthase; assay: Inhibition of cellular thymidylate synthase activity of mouse fibroblast (L929 TK-) in permeabilised cells; assay type: cell-based
[10] = test system: CEM-TK(-) (Homo sapiens); assay: In vitro cytotoxicity of compounds were determined on human leukemia cells (CEM-TK-).
[11] = test system: L929 TK- (Mus musculus); assay: In vitro cytotoxicity of compounds were determined on murine fibroblast cell line (L929 TK-) in.

T1 sequence (P07607 whole entry): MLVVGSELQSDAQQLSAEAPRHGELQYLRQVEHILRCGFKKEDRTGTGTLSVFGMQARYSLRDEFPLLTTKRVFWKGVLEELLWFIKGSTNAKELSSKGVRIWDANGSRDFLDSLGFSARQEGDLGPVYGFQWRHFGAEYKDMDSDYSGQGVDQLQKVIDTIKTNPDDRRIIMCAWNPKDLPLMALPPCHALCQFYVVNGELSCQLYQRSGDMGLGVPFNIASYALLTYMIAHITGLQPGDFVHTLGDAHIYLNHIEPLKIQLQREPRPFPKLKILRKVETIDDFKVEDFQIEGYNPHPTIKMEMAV

| SMILES | IC50 [1] | IC50 [2] | IC50 [3] | IC50 [4] | IC50 [5] | IC50 [6] | IC50 [7] | IC50 [8] | IC50 [9] | IC50 [10] | IC50 [11] |
| --- | --- | --- | --- | --- | --- | --- | --- | --- | --- | --- | --- |
| O=c1[nH]c(=O)n([C@H]2C[C@H](O)[C@@H](CO)O2)cc1F [FLOXURIDINE] | 59 µM | 7.3 µM | 66.3 µM | 11 µM | 7.7 µM | 0.043 µM | 0.002 µM | 0.012 µM |  |  |  |
| COC(=O)[C@@H](NP(=O)(O)OC[C@H]1O[C@@H](n2cc(F)c(=O)[nH]c2=O)C[C@@H]1O)C1C=Nc2ccccc21 (some centres undefined) | 2.3 µM | 0.67 µM |  |  |  | 12 µM | 0.32 µM | 0.4 µM | > 1000 µM | 58.1 µM | 240 µM |
| O=c1[nH]c(=O)n([C@H]2C[C@H](O)[C@@H](COP(=O)(O)O)O2)cc1F [5-FLUORODEOXYURIDYLATE] |  |  |  |  | 6.8 µM |  | 0.0055 µM | 0.015 µM |  |  |  |
| COC(=O)[C@H](Cc1ccccc1)NP(=O)(O)OCC1OC(n2cc(F)c(=O)[nH]c2=O)CC1O (some centres undefined) | 5 µM | > 1000 µM | 86.5 µM |  | 200 µM | 21 µM | 0.32 µM | 0.41 µM | 1.1 µM |  |  |
| Nc1ccn([C@@H]2O[C@H](COP(=O)(O)O)[C@@H](O)[C@H]2O)c(=O)n1 |  |  |  |  |  |  | 0.1 µM |  |  |  |  |
| Nc1ccn([C@@H]2O[C@H](CO)[C@@H](O)[C@@H]2O)c(=O)n1 [CYTARABINE] |  |  |  |  |  |  | 0.09 µM |  |  |  |  |
